TLR4 MyD88 comp – inhibitors of human TLR4-MyD88 binding; O00206+Q99836; HeLa CL3-4 TLR4/MyD88 BLA complementation, FRET ratio; inhibition, % at 8.4 µM; 200,000 tested, 0.18% active; AID 861; in the data active = inhibition above about 25%
TLR9-MyD88 inh – blocks human TLR9 binding to MyD88. Q9NR96+Q99836. CHO BLA complementation TLR9-MyD88, CCF4 FRET ratio. inhibition, % at 4.98 µM. 340,000 tested, 0.21% active;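 active = inhibition above the mean over all tested compounds plus 3 SD, cut at about 21% in these data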
Target sequence (Q99836 whole entry, looked up): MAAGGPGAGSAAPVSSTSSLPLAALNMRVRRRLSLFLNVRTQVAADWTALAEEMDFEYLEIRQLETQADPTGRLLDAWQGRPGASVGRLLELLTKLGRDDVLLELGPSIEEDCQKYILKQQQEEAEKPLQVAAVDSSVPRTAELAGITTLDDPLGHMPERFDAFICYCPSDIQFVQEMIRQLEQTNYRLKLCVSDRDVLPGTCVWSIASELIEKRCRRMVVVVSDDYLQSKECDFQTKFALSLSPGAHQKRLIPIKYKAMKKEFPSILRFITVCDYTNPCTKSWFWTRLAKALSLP
Target sequence (Q9NR96 whole entry, looked up): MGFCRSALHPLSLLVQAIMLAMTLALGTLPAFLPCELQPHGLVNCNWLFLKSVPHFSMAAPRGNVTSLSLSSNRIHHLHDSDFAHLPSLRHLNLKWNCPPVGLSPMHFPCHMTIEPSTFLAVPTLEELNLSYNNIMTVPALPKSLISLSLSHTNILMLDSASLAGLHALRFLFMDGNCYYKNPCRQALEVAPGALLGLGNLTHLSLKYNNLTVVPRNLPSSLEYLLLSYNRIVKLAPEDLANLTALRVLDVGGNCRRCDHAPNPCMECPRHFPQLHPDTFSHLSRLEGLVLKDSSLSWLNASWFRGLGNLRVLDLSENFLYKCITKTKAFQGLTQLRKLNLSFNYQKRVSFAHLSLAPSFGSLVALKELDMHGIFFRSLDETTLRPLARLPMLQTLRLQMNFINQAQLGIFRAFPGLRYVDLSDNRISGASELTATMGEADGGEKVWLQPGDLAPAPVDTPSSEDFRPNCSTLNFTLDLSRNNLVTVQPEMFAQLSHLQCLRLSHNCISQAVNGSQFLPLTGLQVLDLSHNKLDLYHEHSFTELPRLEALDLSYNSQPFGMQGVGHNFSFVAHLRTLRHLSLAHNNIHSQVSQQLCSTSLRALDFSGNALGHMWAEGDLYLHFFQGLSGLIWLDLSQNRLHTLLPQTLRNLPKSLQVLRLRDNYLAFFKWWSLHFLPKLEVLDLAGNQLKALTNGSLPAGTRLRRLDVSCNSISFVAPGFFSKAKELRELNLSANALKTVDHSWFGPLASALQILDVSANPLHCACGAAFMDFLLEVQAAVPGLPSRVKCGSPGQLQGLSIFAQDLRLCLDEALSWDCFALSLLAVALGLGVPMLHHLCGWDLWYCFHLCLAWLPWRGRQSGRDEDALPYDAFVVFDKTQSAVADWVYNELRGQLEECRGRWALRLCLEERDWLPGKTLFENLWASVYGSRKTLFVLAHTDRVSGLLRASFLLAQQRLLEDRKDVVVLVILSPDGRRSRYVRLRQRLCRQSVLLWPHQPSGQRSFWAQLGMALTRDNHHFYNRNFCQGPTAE
MC4R barr agon – human MC4R agonism via beta-arrestin; AID 540308; 360,000 tested, 0.98% active; P32245; activation, % at 8.9 µM; U2OS MC4R beta-arrestin complementation, luminescence; percent of melanotan II response, DMSO zero;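 active = activation above a per-plate cutoff, the mean activation of sample wells on that plate plus 3 SD, cut at about 8% in these data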
NOD2-RIPK2 inh – inhibitors of human NOD2-RIPK2 interaction | CHO BLA complementation NOD2-RIPK2, CCF4 ratio | inhibition, % at 4.98 µM | 360,000 tested, 0.38% active | AID 624267; in the data active = inhibition above about 21%
beta cell repl – MIN6 beta-cell proliferation induction | MIN6 cells proliferation, ATPlite luminescence, 48 h; cells starved in 0.2% serum; 100% = growth in 10% serum | 330,000 tested, 0.29% active | proliferation, % at 10 µM;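 active = compounds whose signal lies at least 3.5 SD above the mean of all wells on their plate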
MC4R antag cAMP – blocks human MC4R cAMP signaling; 360,000 tested, 0.48% active; P32245; inhibition, % at 6.5 µM; MC4R-expressing cells, MTII-stimulated cAMP, LANCE TR-FRET;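 active = inhibition above its plate's cutoff, the mean of tested wells on that plate plus 3 SD, cut at about 29% in these data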
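Assay system: human MC4R-expressing U2OS cells; reagent: Melanotan II stimulation of cells; dosing: 6.5 µM single dose; timing: compound 30 min, challenge 1 h, detection 1 h; signal: TR-FRET cAMP assay; replicates: one well per compound, no replicates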
Hits are given with their value. Rows were chosen to be rich in hits. Some 2.1% of all compounds tested hit in one or more screens of this group.

Screening N#C/C(=C\c1ccc(Cl)cc1)c1nc2ccccc2o1 returned TLR4 MyD88 comp inactive, TLR9-MyD88 inh inactive, MC4R barr agon 8.9, NOD2-RIPK2 inh inactive, beta cell repl inactive and MC4R antag cAMP inactive.
O=C(OC1CCOC1=O)c1ccc(S(=O)(=O)N2CCCCCC2)cc1 (centres undefined) was read as TLR4 MyD88 comp inactive, TLR9-MyD88 inh inactive, MC4R barr agon inactive, NOD2-RIPK2 inh inactive, beta cell repl inactive and MC4R antag cAMP inactive.
Cc1ccc(C(=O)Oc2coc(CSc3nnc(NC(=O)c4cccs4)s3)cc2=O)cc1 was read as TLR4 MyD88 comp inactive, TLR9-MyD88 inh inactive, MC4R barr agon 9.2, NOD2-RIPK2 inh inactive, beta cell repl inactive and MC4R antag cAMP inactive.
CSc1nc2sc3c(c2c2nnnn12)CCCC3 was read as TLR4 MyD88 comp inactive, TLR9-MyD88 inh inactive, MC4R barr agon 8.3, NOD2-RIPK2 inh inactive, beta cell repl inactive and MC4R antag cAMP inactive.
Cc1ccc2oc(-c3cccc(N)c3)nc2c1 was read as TLR4 MyD88 comp inactive, TLR9-MyD88 inh inactive, MC4R barr agon inactive, NOD2-RIPK2 inh inactive, beta cell repl inactive and MC4R antag cAMP inactive.
Screening COc1cc(C(=O)Nc2nc3ccc(S(C)(=O)=O)cc3s2)cc(OC)c1C returned TLR9-MyD88 inh inactive, MC4R barr agon 19.4, NOD2-RIPK2 inh inactive, beta cell repl inactive and MC4R antag cAMP inactive.
`CCCCCCCCCCOC(=O)Cn1c(COc2ccccc2C)[n+](C)c2ccccc21` gave TLR9-MyD88 inh inactive, MC4R barr agon 49, NOD2-RIPK2 inh 22, beta cell repl inactive and MC4R antag cAMP inactive.
For Cc1ccc(C(O)(C(=O)NN(C(=O)c2ccccc2)c2ccccc2)c2ccc(C)cc2)cc1 the results were TLR4 MyD88 comp inactive, TLR9-MyD88 inh inactive, MC4R barr agon 8.3, NOD2-RIPK2 inh inactive, beta cell repl inactive and MC4R antag cAMP inactive.
Screening CCOc1ccc2nc(NCCNC(=O)Nc3ccccc3)c(C#N)cc2c1 returned TLR4 MyD88 comp inactive, TLR9-MyD88 inh inactive, MC4R barr agon 9.6, NOD2-RIPK2 inh inactive and MC4R antag cAMP inactive.
CCCCCCCCCCCC1=C(O)C(=O)C=C(O)C1=O was read as TLR9-MyD88 inh inactive, MC4R barr agon 16, NOD2-RIPK2 inh inactive and MC4R antag cAMP inactive.
Screening COc1ccc(C(=O)C(CCCCC(CN(C)C)C(=O)c2ccc(OC)cc2)CN(C)C)cc1 (centres undefined) returned TLR4 MyD88 comp inactive, TLR9-MyD88 inh inactive, MC4R barr agon inactive, NOD2-RIPK2 inh inactive, beta cell repl inactive and MC4R antag cAMP inactive.
`CC1CCCN(C(=O)CNC(=O)c2ccco2)C1` (centres undefined) gave TLR9-MyD88 inh inactive, MC4R barr agon inactive, NOD2-RIPK2 inh inactive, beta cell repl inactive and MC4R antag cAMP inactive.
Screening COc1ccc2c3c(ccc2c1)C(=O)/C(=C/O)CC3 returned TLR9-MyD88 inh inactive, MC4R barr agon 26.1, NOD2-RIPK2 inh inactive and MC4R antag cAMP inactive.
CC(C)C1C(C#N)=C(N)Oc2n[nH]c(-c3ccc4ccccc4c3)c21 (centres undefined) was read as TLR4 MyD88 comp inactive, TLR9-MyD88 inh inactive, MC4R barr agon 9.4, NOD2-RIPK2 inh inactive, beta cell repl inactive and MC4R antag cAMP inactive.
For O=C(Nc1ccncc1)Nc1cccc(Cl)c1Cl the results were TLR9-MyD88 inh inactive, MC4R barr agon inactive, NOD2-RIPK2 inh inactive, beta cell repl inactive and MC4R antag cAMP inactive.
`COc1cccc(C(CNC(=O)C(c2ccccc2)c2ccccc2)N(C)C)c1` (centres undefined) gave TLR9-MyD88 inh inactive, MC4R barr agon inactive, NOD2-RIPK2 inh inactive, beta cell repl inactive and MC4R antag cAMP inactive.
COc1ccc(-c2nc3c(Cl)cc(C(F)(F)F)cn3c2Cc2cccc(F)c2)cc1OC was read as NOD2-RIPK2 inh inactive.
For COc1ccc(-c2cn[nH]c2-c2ccc(OCc3ccccc3)cc2O)cc1 the results were TLR9-MyD88 inh inactive, MC4R barr agon 9.3, NOD2-RIPK2 inh inactive, beta cell repl inactive and MC4R antag cAMP inactive.
Screening CSc1ccc(CN2CCC(C)(Oc3ccccc3)C2)cc1 (centres undefined) returned MC4R barr agon inactive, NOD2-RIPK2 inh inactive and MC4R antag cAMP inactive.
O=C(Cc1cccc2ccccc12)N/N=C/c1ccncc1 was read as TLR4 MyD88 comp inactive, TLR9-MyD88 inh inactive, MC4R barr agon inactive, NOD2-RIPK2 inh inactive, beta cell repl inactive and MC4R antag cAMP inactive.
Screening Cc1cccc(OC(C)C(=O)Nc2nc(-c3ccncc3)cs2)c1 (centres undefined) returned TLR9-MyD88 inh inactive, MC4R barr agon inactive, NOD2-RIPK2 inh inactive, beta cell repl inactive and MC4R antag cAMP inactive.
For COc1cc2c(cc1OC)/C(=C/C(=O)c1ccccc1)NCC2 the results were TLR9-MyD88 inh inactive, MC4R barr agon inactive, NOD2-RIPK2 inh inactive, beta cell repl inactive and MC4R antag cAMP inactive.
`CCS(=O)(=O)N1CCN(c2ccc(Cl)cc2[N+](=O)[O-])CC1` gave TLR4 MyD88 comp inactive, TLR9-MyD88 inh inactive, MC4R barr agon inactive, NOD2-RIPK2 inh inactive, beta cell repl inactive and MC4R antag cAMP inactive.
`CN(C)CC(CCC(CN(C)C)C(=O)c1ccccc1)C(=O)c1ccccc1` (centres undefined) gave TLR9-MyD88 inh inactive, MC4R barr agon inactive, NOD2-RIPK2 inh 60 and MC4R antag cAMP inactive.
`O=C(NC1CCCCC1)C(c1cccnc1)N(C(=O)CCl)c1cccc(Cl)c1` (centres undefined) gave TLR4 MyD88 comp inactive, TLR9-MyD88 inh inactive, MC4R barr agon 13, NOD2-RIPK2 inh inactive, beta cell repl inactive and MC4R antag cAMP inactive.
`COc1ccc(-c2cc(C(=O)Nc3cc(C)n(Cc4ccc(Cl)cc4)n3)no2)cc1OC` gave TLR4 MyD88 comp inactive, TLR9-MyD88 inh inactive, MC4R barr agon 24.3, NOD2-RIPK2 inh inactive, beta cell repl inactive and MC4R antag cAMP inactive.
`Cc1sc2nc(CN(C(=O)c3cccs3)C3CCCC3)[nH]c(=O)c2c1C` gave TLR4 MyD88 comp inactive, TLR9-MyD88 inh inactive, MC4R barr agon inactive, NOD2-RIPK2 inh inactive, beta cell repl inactive and MC4R antag cAMP inactive.

Bioassay records from PubChem.
